# From PubChem BioAssay
# MT stabilizer = microtubule stabilization, imaging screen. HeLa tubulin immunostaining HCS, 24 h; share of cells brighter than vehicle mean+2SD. % tubulin-high responders, % at 10 µM. AID 2205. 200,000 compounds, 0.83% hits;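 active = plate Z-score above 3 for both tubulin-high and condensed-nucleus cell shares, with cell loss under 80%, at 10 µM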;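 note: anti alpha tubulin signal scored within the nucleus-defined area of each cell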
# Yeast life ext = yeast lifespan extension | S. cerevisiae growth with nicotinamide, OD615; deaD strain in restrictive glucose medium | inhibition of the nicotinamide effect, % at 10 µM | 130,000 compounds, 0.68% hits;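 active = inhibition above a set limit, placed 3 SD over the median of all compounds, cut at about 26% in these data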;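 note: 0% = nicotinamide-treated wells and 100% = cells grown without nicotinamide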
#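 Assay system: engineered S. cerevisiae DeaD replicative-lifespan strain, galactose-grown log-phase cells; medium: restrictive CSMM-D dextrose medium; also added: nicotinamide, 1.5 mM, co-present with compound; schedule: 48 h compound exposure at 30 °C, humidified; detection: absorbance at 615 nm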
# bCat nuc transl = alters nuclear translocation of beta-catenin in HeLa cells; immunofluorescence imaging; nuclear translocation activity, % at 5 µM; 190,000 compounds, 0.3% hits; AID 1665;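 active = nuclear translocation activity above 50% at 5 µM, with a well cell count of 50 or more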;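 note: per-cell ratio of nuclear to cytoplasmic median beta-catenin stain intensity; plate controls were DMSO negative control for no effect and GSK-3 inhibitor IX positive control for full effect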
#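 Test system: human HeLa cells, endogenous beta-catenin. Times: 24 h compound exposure, 37°C. Measured by: beta-catenin immunofluorescence imaging with DAPI.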
# Efa HMGR inh = E. faecalis class II HMG-CoA reductase inhibition | purified E. faecalis HMGR, NADPH absorbance 340 nm kinetic | inhibition, % at 10 µM | 190,000 compounds, 0.41% hits | AID 1066;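 active = inhibition above a set limit, the median over all tested compounds plus 3 SD, cut at about 9.5% in these data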;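 note: enzyme runs in reverse so mevalonate oxidation gives rising NADPH absorbance; 0% = complete reaction with DMSO and 100% = background rate lacking mevalonate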
# BB579 growth dn = yeast BB579 growth reduction in restrictive medium; S. cerevisiae BB579 growth, OD615, 48 h; inhibition, % at 10 µM; 140,000 compounds, 0.51% hits; AID 804;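 active = inhibition above a set limit, 3 SD over the mean compound inhibition, cut at about 44% in these data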
#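 Test system: Saccharomyces cerevisiae DeaD strain BB579, replicative lifespan model yeast | Buffer or medium: Restrictive CSMM-D medium | Doses: One dose, 10 µM compound with 0.25% DMSO | Incubation: 48 h exposure, 30 °C | Detection: Culture absorbance at 615 nm | Control set: Amphotericin B at 10 µg/mL as positive control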
# RAM network inh = blocks the yeast RAM network; S. cerevisiae dse1pr::URA3 reporter, 5-FOA growth OD615, 2 d; analog-sensitive cbk1-as2 kinase mutant strain; inhibition, % at 50 µM; 190,000 compounds, 1.8% hits; AID 868;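 active = inhibition above a set limit, 3 SD over mean compound inhibition, cut at about 8.4% in these data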;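 note: 0% = DMSO-only wells with no growth and 100% = 10 µM 1-NA-PP1 full growth; inhibition rescues growth on 5-FOA so higher OD means more RAM inhibition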
# RAM efflux-def = RAM network inhibition, efflux-deficient strain | max inhibition, % | S. cerevisiae efflux-deficient reporter strain, 5-FOA growth OD615, 2 days | shares compounds with RAM network inh | 1,200 tested, under 10 active; call rule not given here;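 note: plate controls were vehicle for no effect and reference inhibitor for full effect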
# Numbers without * were called inactive; nt = no result shown. Sampled rows, rich in hits. Any-hit rate of the full collection: about 3.5%.
SMILES,MT stabilizer,Yeast life ext,bCat nuc transl,Efa HMGR inh,BB579 growth dn,RAM network inh,RAM efflux-def
O=[N+]([O-])/C(C(=C(Cl)Cl)N1CCN(Cc2ccccc2)CC1)=C1\NCCN1Cc1ccc(Cl)nc1,3.7,nt,-0.3,-4.3,nt,1.4,nt
CC(=O)c1c(C)oc2c1cc(O)c1ccccc12,nt,nt,2.2,nt,nt,nt,nt
C/C(=N\OC(=O)c1ccc(OC(C)C)cc1)c1ccc(C)c(C)c1,2.1,-8.3,nt,0.8,-16.2,11.9*,2.8
CC(C)=CCc1c(O)c(CC=C(C)C)c2c(c1O)C(=O)CC(c1ccc(O)cc1)O2 (stereo not drawn),3.2,nt,-3.9,1.9,nt,13.2*,4.6
CCOC(=O)c1c(/N=C/C2=C(O)CCCC2=O)sc(C)c1C,2.1,-4.8,-1.9,-2.9,-33.3,0.0,nt
C(=C\c1ccccn1)/c1cccnc1,nt,nt,-1.2,nt,nt,nt,nt
CCCC(=O)Oc1c(S(=O)(=O)c2ccc(C)cc2)c(C)nn1C(C)(C)C,1.7,nt,-0.9,-0.4,nt,11.8*,2.0
CCN(CC)S(=O)(=O)c1ccc(N2CCOCC2)c(NC(=O)CCC2CCCCC2)c1,2.0,3.3,-4.2,-1.4,-29.7,14.5*,2.2
CC(CC(=O)NC(C)c1ccc2c(c1)OCCO2)c1ccccc1 (stereo not drawn),2.3,2.7,1.3,2.6,-45.7,1.6,nt
COn1c(SCc2ccccc2)nc2ccccc2c1=O,3.1,-23.8,3.5,-6.8,-8.2,12.3*,4.7
CC(C)C(=O)NC(c1ccco1)c1ccc2cccnc2c1O (stereo not drawn),2.5,-20.9,-6.4,-6.8,-28.8,3.3,nt
O=S(=O)(CCc1ccncc1)C1Cc2cccc3cccc1c23 (stereo not drawn),nt,nt,0.0,nt,nt,nt,nt
COc1ccccc1C1(CCNS(=O)(=O)c2ccc(C)cc2)CCOC(C(C)C)C1 (stereo not drawn),6.6,2.5,-0.2,-0.8,-33.0,13.2*,3.4
Cc1ccc(S(=O)(=O)CCc2ccccn2)cc1,2.7,-19.6,nt,0.0,17.8,1.3,nt
O=C1c2cccc3c(O)ccc(c23)C(=O)N1Cc1ccco1,3.2,nt,-3.3,-1.1,nt,5.2,nt
O=C(O)c1cccnc1Br,2.5,nt,0.2,4.2,nt,0.9,nt
Cc1cccc(-n2ccnc2SCC(=O)Nc2nccs2)c1C,4.1,-5.8,-1.1,-4.2,-11.4,0.2,nt
COCCCn1c(SCC(=O)N2CCc3ccccc32)nnc1-c1ccoc1C,3.0,nt,nt,nt,nt,nt,nt
CCOc1cc(/C=N/Nc2nc(Nc3ccccc3)nc(N3CCCCC3)n2)ccc1OCC(=O)O,2.4,nt,-5.3,-0.1,nt,18.5*,7.5
CCCCOc1ccc(C(=O)N/C(=C\c2ccc(OC)cc2)C(=O)OCc2ccco2)cc1,1.2,0.8,1.9,0.8,-60.7,12.3*,6.6
O=C1N=C(C=c2ccc(=Cc3[nH]c(=O)[nH]c3O)cc2)C(=O)N1,nt,nt,1.0,nt,nt,nt,nt
CC1CCN(C(=O)CNC(=O)c2cccc(OC(F)F)c2)CC1,2.3,nt,-0.4,-0.4,nt,3.0,nt
O=c1ccc(/C=C/c2ccccc2)nn1Cc1ccc(Cl)cc1Cl,1.8,2.0,-2.1,0.7,-106.5,12.6*,2.1
COc1ccc(OCCNC(=O)c2cccc(Oc3ccc(C(F)(F)F)cc3[N+](=O)[O-])c2)cc1,1.8,3.8,4.0,-4.1,-12.5,13.6*,2.4
COc1cccc(C(=O)CSc2nnc(-c3cc(OC)c(OC)c(OC)c3)o2)c1,3.0,-4.8,nt,0.5,-61.6,13.3*,3.0
SMILES,MT stabilizer,Yeast life ext,bCat nuc transl,Efa HMGR inh,BB579 growth dn,RAM network inh,RAM efflux-def
CCCCn1nc(C(=O)Nc2nc3c(s2)CCCC3)c2ccccc2c1=O,4.8,-3.0,2.1,-3.2,-5.8,2.6,nt
CCCCCC(=O)O[C@]1(C(C)=O)CC[C@H]2[C@@H]3CCC4=CC(=O)CC[C@]4(C)[C@H]3CC[C@@]21C,6.2,7.2,nt,4.3,-46.8,11.9*,3.0
Cc1cccc(/C=C\c2nc3ccccc3c(=O)[nH]2)c1,12.4*,-6.8,28.9,0.4,-46.3,11.5*,1.6
O=C(O)CCC(=O)Nc1cc(C(F)(F)F)cc(C(F)(F)F)c1,nt,nt,-1.1,nt,nt,nt,nt
O=C(CSc1nc2ccccc2c(=O)n1CCC(=O)N1CCCCC1)NCc1ccccc1,2.6,25.1,-1.9,-7.7,-14.6,18.3*,1.8
O=c1c2ccccc2nc(SCc2cccc(F)c2)n1Cc1ccco1,1.3,9.2,-0.6,-0.1,-48.2,13.7*,6.3
